Measured values as given in ChEMBL document CHEMBL1132557, “Novel, potent, semisynthetic antimalarial carba analogues of the first-generation 1,2,4-trioxane artemether” (J Med Chem, 1999).

Key:
Plasmodium falciparum [1] = assay: In vitro antimalarial activity against chloroquine-sensitive Plasmodium falciparum HB3; type: functional, organism-based
How it was run: (§1)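 P. falciparum kept in human erythrocytes in RPMI 1640 with 25 mM HEPES, 32 mM NaHCO3, 10% human serum, under 3% O2/4% CO2/93% N2. 48-h assay at 2% parasitemia, 0.5% hematocrit; DMSO stocks diluted in medium; triplicates. [3H]hypoxanthine (0.5 μCi) added at 24 h, harvested 24 h later; IC50 by probit interpolation of log dose-response.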

Plasmodium falciparum [2] = assay: In vitro antimalarial activity against chloroquine-resistant Plasmodium falciparum K1
Mus musculus = assay: Compound was tested in vivo for antimalarial activity against Plasmodium berghei in the mice (Mus musculus) model.; type: functional
How it was run: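 Male random Swiss albino mice, 18-22 g, infected ip with 10^7 P. berghei NS-strain parasitized erythrocytes; ip dosing once daily for four consecutive days starting on infection day; vehicle methanol/PBS/DMSO (2:5:3). Parasitemia read the day after last dose; ED50 (50% suppression vs vehicle-only controls) taken from log dose vs parasitemia plot.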

Plasmodium falciparum [3] = assay: In vitro antimalarial activity against chloroquine-sensitive Plasmodium falciparum K1; type: functional, organism-based; how it was run: as §1

## C[C@H]1[C@@H](CCOC(=O)c2ccc(C(F)(F)F)cc2)O[C@@H]2OC3(C)CC[C@H]4[C@H](C)CC[C@@H]1[C@@]24OO3 (single isomer, unassigned)
Plasmodium falciparum [1]
  IC50: 0.59 nM
Plasmodium falciparum [2]
  IC50: 14.2 nM

## C[C@H]1[C@@H](CCOCc2ccc(F)cc2)O[C@@H]2OC3(C)CC[C@H]4[C@H](C)CC[C@@H]1[C@@]24OO3 (single isomer, unassigned)
Plasmodium falciparum [1]
  IC50: 0.73 nM
Plasmodium falciparum [2]
  IC50: 6.08 nM

## C[C@H]1[C@@H](CCOC(=O)c2cccc(F)c2)O[C@@H]2OC3(C)CC[C@H]4[C@H](C)CC[C@@H]1[C@@]24OO3 (single isomer, unassigned)
Mus musculus
  ED50: 6.99 mg/kg
Plasmodium falciparum [1]
  IC50: 0.35 nM
Plasmodium falciparum [2]
  IC50: 3.78 nM

## C[C@H]1[C@@H](CCOCc2ccccc2C(F)(F)F)O[C@@H]2OC3(C)CC[C@H]4[C@H](C)CC[C@@H]1[C@@]24OO3 (single isomer, unassigned)
Plasmodium falciparum [1]
  IC50: 1.64 nM
Plasmodium falciparum [2]
  IC50: 3.6 nM

## C[C@H]1[C@@H](CCOCc2ccc(C(F)(F)F)cc2)O[C@@H]2OC3(C)CC[C@H]4[C@H](C)CC[C@@H]1[C@@]24OO3 (single isomer, unassigned)
Plasmodium falciparum [1]
  IC50: 4.24 nM
Plasmodium falciparum [3]
  IC50: 3.75 nM

## C[C@@H]1CC[C@H]2[C@@H](C)C(=O)O[C@@H]3O[C@@]4(C)CC[C@@H]1[C@]32OO4 [ARTEMISININ]
Plasmodium falciparum [1]
  IC50: 3.04 nM
Plasmodium falciparum [2]
  IC50: 3.6 nM

## C[C@H]1[C@@H](CCOC(=O)c2ccccc2F)O[C@@H]2OC3(C)CC[C@H]4[C@H](C)CC[C@@H]1[C@@]24OO3 (single isomer, unassigned)
Plasmodium falciparum [1]
  IC50: 0.53 nM
Plasmodium falciparum [2]
  IC50: 1.12 nM

## CO[C@H]1O[C@@H]2O[C@@]3(C)CC[C@H]4[C@H](C)CC[C@@H]([C@H]1C)[C@@]24OO3 [ARTEMETHER]
Mus musculus
  ED50: 3.15 mg/kg

## C[C@H]1[C@@H](CCOC(=O)c2cccc(C(F)(F)F)c2)O[C@@H]2OC3(C)CC[C@H]4[C@H](C)CC[C@@H]1[C@@]24OO3 (single isomer, unassigned)
Plasmodium falciparum [1]
  IC50: 0.64 nM
Plasmodium falciparum [2]
  IC50: 4.7 nM

## C[C@H]1[C@@H](O)O[C@@H]2O[C@@]3(C)CC[C@H]4[C@H](C)CC[C@@H]1[C@@]24OO3 [ARTENIMOL]
Mus musculus
  ED50: 1.15 mg/kg
Plasmodium falciparum [1]
  IC50: 1.04 nM
Plasmodium falciparum [2]
  IC50: 2.2 nM

## C[C@H]1[C@@H](CCO)O[C@@H]2OC3(C)CC[C@H]4[C@H](C)CC[C@@H]1[C@@]24OO3 (single isomer, unassigned)
Mus musculus
  ED50: 7.81 mg/kg
Plasmodium falciparum [1]
  IC50: 3.51 nM
Plasmodium falciparum [2]
  IC50: 6.67 nM

## C[C@H]1[C@@H](CCOCc2cccc(F)c2)O[C@@H]2OC3(C)CC[C@H]4[C@H](C)CC[C@@H]1[C@@]24OO3 (single isomer, unassigned)
Plasmodium falciparum [1]
  IC50: 0.32 nM
Plasmodium falciparum [2]
  IC50: 6.43 nM

## C[C@H]1[C@@H](CCOC(=O)c2ccc(F)cc2)O[C@@H]2OC3(C)CC[C@H]4[C@H](C)CC[C@@H]1[C@@]24OO3 (single isomer, unassigned)
Plasmodium falciparum [1]
  IC50: 0.69 nM
Plasmodium falciparum [2]
  IC50: 1.92 nM
